# Results as given in ChEMBL document CHEMBL4130549, “Synthesis and bioactivities study of new antibacterial peptide mimics: The dialkyl cationic amphiphiles” (Eur J Med Chem, 2018).
# Activity calls are given as the source filed them. No cut-off for these calls is given here.
# Legend:
# Staphylococcus aureus [1] = test: Antibacterial activity against Staphylococcus aureus ATCC 29213 after 16 to 20 hrs by broth microdilution method; assay type: functional
# How it was run: (§1)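 CLSI broth microdilution in cation-adjusted Mueller-Hinton broth. A 4-6 h culture was diluted to about 10⁶ CFU/mL and mixed 1:1 with twofold compound dilutions (256–0.5 µg/mL before mixing) prepared from aqueous stocks. Plates were incubated at 37 °C for 16-20 h. Each concentration was tested in duplicate, and the experiment was repeated at least twice.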
# Enterococcus faecalis = test: Antibacterial activity against Enterococcus faecalis after 16 to 20 hrs by broth microdilution method; assay type: functional
# How it was run: (§2)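 Broth microdilution per CLSI in cation-adjusted Mueller-Hinton broth; 4-6 h cultures (~10⁸ CFU/mL) diluted to ~10⁶ CFU/mL and mixed 1:1 with twofold dilutions of water-dissolved compound (256 to 0.5 µg/mL). Incubated 16-20 h at 37 °C; MIC read visually. Each concentration run in duplicate, whole experiment repeated at least twice. MRSA, KPC and NDM-1 strains were clinical isolates.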
# Escherichia coli [2] = test: Antibacterial activity against Escherichia coli ATCC 25922 after 16 to 20 hrs by broth microdilution method; assay type: functional; how it was run: as §2
# Salmonella enterica = test: Antibacterial activity against Salmonella enterica after 16 to 20 hrs by broth microdilution method; assay type: functional; how it was run: as §2
# Staphylococcus aureus [3] = test: Antibacterial activity against methicillin-resistant Staphylococcus aureus after 16 to 20 hrs by broth microdilution method; assay type: functional; how it was run: as §1
# Klebsiella pneumoniae [4] = test: Antibacterial activity against carbapenemase-producing Klebsiella pneumoniae after 16 to 20 hrs by broth microdilution method; assay type: functional; how it was run: as §2
# Enterobacteriaceae [5] = test: Antibacterial activity against NDM-1-producing Enterobacteriaceae after 16 to 20 hrs by broth microdilution method; assay type: functional; how it was run: as §2
# [6] = Hemolytic activity in sheep RBC after 1 hr; assay type: ADME, cell-based, Ovis aries, Erythrocyte; details: sheep red blood cells (erythrocytes)
# How it was run: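 Sheep RBCs suspended at 5% in PBS; 150 µL added to 50 µL compound dilutions (5120 to 10 µg/mL series). Incubated 1 h at 37 °C, then centrifuged; supernatant absorbance read at 540 nm. Lysis (%) = (A−A0)/(Atotal−A0)×100, with untreated 5% RBC as A0 and 0.1% Triton X-100 as total.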
# Staphylococcus aureus [7] = test: Antibacterial activity against methicillin-resistant Staphylococcus aureus isolate M1 after 16 to 20 hrs by broth microdilution method; assay type: functional; how it was run: as §1
# Staphylococcus aureus [8] = test: Antibacterial activity against methicillin-resistant Staphylococcus aureus isolate M2 after 16 to 20 hrs by broth microdilution method; assay type: functional; how it was run: as §1
# Staphylococcus aureus [9] = test: Antibacterial activity against methicillin-resistant Staphylococcus aureus isolate M3 after 16 to 20 hrs by broth microdilution method; assay type: functional; how it was run: as §1
# Staphylococcus aureus [10] = test: Antibacterial activity against methicillin-resistant Staphylococcus aureus isolate M4 after 16 to 20 hrs by broth microdilution method; assay type: functional; how it was run: as §1
# Staphylococcus aureus [11] = test: Antibacterial activity against methicillin-resistant Staphylococcus aureus isolate M5 after 16 to 20 hrs by broth microdilution method; assay type: functional; how it was run: as §1
# Staphylococcus aureus [12] = test: Antibacterial activity against methicillin-resistant Staphylococcus aureus isolate M6 after 16 to 20 hrs by broth microdilution method; assay type: functional; how it was run: as §1
# Staphylococcus aureus [13] = test: Antibacterial activity against methicillin-resistant Staphylococcus aureus isolate M7 after 16 to 20 hrs by broth microdilution method; assay type: functional; how it was run: as §1
# Staphylococcus aureus [14] = test: Antibacterial activity against methicillin-resistant Staphylococcus aureus isolate M8 after 16 to 20 hrs by broth microdilution method; assay type: functional; how it was run: as §1
# Staphylococcus aureus [15] = test: Antibacterial activity against methicillin-resistant Staphylococcus aureus isolate M9 after 16 to 20 hrs by broth microdilution method; assay type: functional; how it was run: as §1
# Staphylococcus aureus [16] = test: Antibacterial activity against methicillin-resistant Staphylococcus aureus isolate M10 after 16 to 20 hrs by broth microdilution method; assay type: functional; how it was run: as §1
# Klebsiella pneumoniae [17] = test: Antibacterial activity against carbapenemase-producing Klebsiella pneumoniae isolate K1 after 16 to 20 hrs by broth microdilution method; assay type: functional; how it was run: as §2
# Klebsiella pneumoniae [18] = test: Antibacterial activity against carbapenemase-producing Klebsiella pneumoniae isolate K2 after 16 to 20 hrs by broth microdilution method; assay type: functional; how it was run: as §2
# Klebsiella pneumoniae [19] = test: Antibacterial activity against carbapenemase-producing Klebsiella pneumoniae isolate K3 after 16 to 20 hrs by broth microdilution method; assay type: functional; how it was run: as §2
# Klebsiella pneumoniae [20] = test: Antibacterial activity against carbapenemase-producing Klebsiella pneumoniae isolate K4 after 16 to 20 hrs by broth microdilution method; assay type: functional; how it was run: as §2
# Klebsiella pneumoniae [21] = test: Antibacterial activity against carbapenemase-producing Klebsiella pneumoniae isolate K5 after 16 to 20 hrs by broth microdilution method; assay type: functional; how it was run: as §2
# Klebsiella pneumoniae [22] = test: Antibacterial activity against carbapenemase-producing Klebsiella pneumoniae isolate K6 after 16 to 20 hrs by broth microdilution method; assay type: functional; how it was run: as §2
# Klebsiella pneumoniae [23] = test: Antibacterial activity against carbapenemase-producing Klebsiella pneumoniae isolate K7 after 16 to 20 hrs by broth microdilution method; assay type: functional; how it was run: as §2
# Klebsiella pneumoniae [24] = test: Antibacterial activity against carbapenemase-producing Klebsiella pneumoniae isolate K8 after 16 to 20 hrs by broth microdilution method; assay type: functional; how it was run: as §2
# Klebsiella pneumoniae [25] = test: Antibacterial activity against carbapenemase-producing Klebsiella pneumoniae isolate K9 after 16 to 20 hrs by broth microdilution method; assay type: functional; how it was run: as §2
# Klebsiella pneumoniae [26] = test: Antibacterial activity against carbapenemase-producing Klebsiella pneumoniae isolate K10 after 16 to 20 hrs by broth microdilution method; assay type: functional; how it was run: as §2
# Enterobacteriaceae [27] = test: Antibacterial activity against NDM-1-producing Enterobacteriaceae isolate N1 after 16 to 20 hrs by broth microdilution method; assay type: functional; how it was run: as §2
# Enterobacteriaceae [28] = test: Antibacterial activity against NDM-1-producing Enterobacteriaceae isolate N2 after 16 to 20 hrs by broth microdilution method; assay type: functional; how it was run: as §2
# Enterobacteriaceae [29] = test: Antibacterial activity against NDM-1-producing Enterobacteriaceae isolate N3 after 16 to 20 hrs by broth microdilution method; assay type: functional; how it was run: as §2
# Enterobacteriaceae [30] = test: Antibacterial activity against NDM-1-producing Enterobacteriaceae isolate N4 after 16 to 20 hrs by broth microdilution method; assay type: functional; how it was run: as §2
# Enterobacteriaceae [31] = test: Antibacterial activity against NDM-1-producing Enterobacteriaceae isolate N5 after 16 to 20 hrs by broth microdilution method; assay type: functional; how it was run: as §2
# Enterobacteriaceae [32] = test: Antibacterial activity against NDM-1-producing Enterobacteriaceae isolate N6 after 16 to 20 hrs by broth microdilution method; assay type: functional; how it was run: as §2
# Enterobacteriaceae [33] = test: Antibacterial activity against NDM-1-producing Enterobacteriaceae isolate N7 after 16 to 20 hrs by broth microdilution method; assay type: functional; how it was run: as §2
# Enterobacteriaceae [34] = test: Antibacterial activity against NDM-1-producing Enterobacteriaceae isolate N8 after 16 to 20 hrs by broth microdilution method; assay type: functional; how it was run: as §2
# Enterobacteriaceae [35] = test: Antibacterial activity against NDM-1-producing Enterobacteriaceae isolate N9 after 16 to 20 hrs by broth microdilution method; assay type: functional; how it was run: as §2
# Enterobacteriaceae [36] = test: Antibacterial activity against NDM-1-producing Enterobacteriaceae isolate N10 after 16 to 20 hrs by broth microdilution method; assay type: functional; how it was run: as §2
# Staphylococcus aureus [37] = test: Induction of cytoplasmic membrane depolarization in Staphylococcus aureus ATCC 29213 at 20 ug/ml measured every 2 mins for 12 mins by diSC35 staining based fluorescence assay; assay type: functional, organism-based
# How it was run: (§3)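 Mid-log cells (4–6 h) pelleted, washed and resuspended (~10^8 CFU/mL) in PBS for S. aureus, or in 5 mM HEPES, 5 mM glucose and 100 mM KCl (1:1:1) for E. coli. Preloaded with diSC35 (10 µM, 50 µL), 30 min for S. aureus and 40 min plus EDTA (200 µM, 50 µL) for E. coli. Baseline read 8 min (ex 622/em 670 nm), then compound added to 20 µg/mL final and read every 2 min for 12 min. Water control.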
# Escherichia coli [38] = test: Induction of cytoplasmic membrane depolarization in Escherichia coli ATCC 25922 at 20 ug/ml measured every 2 mins for 12 mins by diSC35 staining based fluorescence assay; assay type: functional, organism-based; how it was run: as §3
# Staphylococcus aureus [39] = test: Induction of inner membrane permeabilization in Staphylococcus aureus ATCC 29213 at 20 ug/ml measured every 2 mins for 12 mins by propidium iodide staining based fluorescence assay; assay type: functional, organism-based
# How it was run: (§4)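 Mid-log cells (~10^8 CFU/mL) pre-incubated with propidium iodide (10 µM, 50 µL), 30 min for S. aureus and 40 min for E. coli. Fluorescence (ex 535/em 617 nm) read for 8 min, then compound added to 20 µg/mL final and monitored every 2 min for 12 min. Water-treated control.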
# Escherichia coli [40] = test: Induction of inner membrane permeabilization in Escherichia coli ATCC 25922 at 20 ug/ml measured every 2 mins for 12 mins by propidium iodide staining based fluorescence assay; assay type: functional, organism-based; how it was run: as §4
# Escherichia coli [41] = test: Induction of outer membrane permeabilization in Escherichia coli ATCC 25922 at 20 ug/ml measured every 2 mins for 12 mins by NPN staining based fluorescence assay; assay type: functional, organism-based
# How it was run: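 Mid-log E. coli (~10^8 CFU/mL) in black plates pre-incubated about 40 min with NPN (10 µM, 50 µL). Baseline read 8 min (ex 350/em 420 nm), then compound added to 20 µg/mL final and fluorescence followed every 2 min for 12 min. Water-treated control.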
structure (smiles),measurement,setting,value
CCCCCCCCN(CCCCCCCC)C(=O)[C@@H](N)CO.Cl,MIC,Staphylococcus aureus [1],4 µg/mL
same,MIC,Enterococcus faecalis,2 µg/mL
same,MIC,Escherichia coli [2],8 µg/mL
same,MIC,Salmonella enterica,8 µg/mL
same,MIC,Staphylococcus aureus [3],2 µg/mL
same,MIC,Klebsiella pneumoniae [4],32 µg/mL
same,MIC,Enterobacteriaceae [5],16 µg/mL
same,HC50 at 1 h,[6],> 1000 µg/mL
same,MIC,Staphylococcus aureus [7],4 µg/mL
same,MIC,Staphylococcus aureus [8],4 µg/mL
same,MIC,Staphylococcus aureus [9],4 µg/mL
same,MIC,Staphylococcus aureus [10],4 µg/mL
same,MIC,Staphylococcus aureus [11],4 µg/mL
same,MIC,Staphylococcus aureus [12],4 µg/mL
same,MIC,Staphylococcus aureus [13],2 µg/mL
same,MIC,Staphylococcus aureus [14],4 µg/mL
same,MIC,Staphylococcus aureus [15],4 µg/mL
same,MIC,Staphylococcus aureus [16],2 µg/mL
same,MIC,Klebsiella pneumoniae [17],32 µg/mL
same,MIC,Klebsiella pneumoniae [18],32 µg/mL
same,MIC,Klebsiella pneumoniae [19],32 µg/mL
same,MIC,Klebsiella pneumoniae [20],32 µg/mL
same,MIC,Klebsiella pneumoniae [21],32 µg/mL
same,MIC,Klebsiella pneumoniae [22],32 µg/mL
same,MIC,Klebsiella pneumoniae [23],32 µg/mL
same,MIC,Klebsiella pneumoniae [24],32 µg/mL
same,MIC,Klebsiella pneumoniae [25],32 µg/mL
same,MIC,Klebsiella pneumoniae [26],32 µg/mL
same,MIC,Enterobacteriaceae [27],32 µg/mL
same,MIC,Enterobacteriaceae [28],32 µg/mL
same,MIC,Enterobacteriaceae [29],16 µg/mL
same,MIC,Enterobacteriaceae [30],16 µg/mL
same,MIC,Enterobacteriaceae [31],16 µg/mL
same,MIC,Enterobacteriaceae [32],16 µg/mL
same,MIC,Enterobacteriaceae [33],32 µg/mL
same,MIC,Enterobacteriaceae [34],32 µg/mL
same,MIC,Enterobacteriaceae [35],32 µg/mL
same,MIC,Enterobacteriaceae [36],32 µg/mL
same,Activity,Staphylococcus aureus [37],Active
same,Activity,Escherichia coli [38],Active
same,Activity,Staphylococcus aureus [39],Active
same,Activity,Escherichia coli [40],Active
same,Activity,Escherichia coli [41],Active
CCCCCCCN(CCCCCCC)C(=O)[C@@H](N)CCCCN.Cl.Cl,MIC,Staphylococcus aureus [1],8 µg/mL
same,MIC,Enterococcus faecalis,8 µg/mL
same,MIC,Escherichia coli [2],8 µg/mL
same,MIC,Salmonella enterica,16 µg/mL
same,MIC,Staphylococcus aureus [3],4 µg/mL
same,MIC,Klebsiella pneumoniae [4],16 µg/mL
same,MIC,Enterobacteriaceae [5],16 µg/mL
same,HC50 at 1 h,[6],434 µg/mL
same,MIC,Staphylococcus aureus [7],8 µg/mL
same,MIC,Staphylococcus aureus [8],16 µg/mL
same,MIC,Staphylococcus aureus [9],16 µg/mL
same,MIC,Staphylococcus aureus [10],16 µg/mL
same,MIC,Staphylococcus aureus [11],8 µg/mL
same,MIC,Staphylococcus aureus [12],4 µg/mL
same,MIC,Staphylococcus aureus [13],4 µg/mL
same,MIC,Staphylococcus aureus [14],8 µg/mL
same,MIC,Staphylococcus aureus [15],4 µg/mL
same,MIC,Staphylococcus aureus [16],4 µg/mL
same,MIC,Klebsiella pneumoniae [17],16 µg/mL
same,MIC,Klebsiella pneumoniae [18],16 µg/mL
same,MIC,Klebsiella pneumoniae [19],16 µg/mL
same,MIC,Klebsiella pneumoniae [20],16 µg/mL
same,MIC,Klebsiella pneumoniae [21],16 µg/mL
same,MIC,Klebsiella pneumoniae [22],16 µg/mL
same,MIC,Klebsiella pneumoniae [23],16 µg/mL
same,MIC,Klebsiella pneumoniae [24],16 µg/mL
same,MIC,Klebsiella pneumoniae [25],16 µg/mL
same,MIC,Klebsiella pneumoniae [26],16 µg/mL
same,MIC,Enterobacteriaceae [27],32 µg/mL
same,MIC,Enterobacteriaceae [28],32 µg/mL
same,MIC,Enterobacteriaceae [29],32 µg/mL
same,MIC,Enterobacteriaceae [30],32 µg/mL
same,MIC,Enterobacteriaceae [31],16 µg/mL
same,MIC,Enterobacteriaceae [32],16 µg/mL
same,MIC,Enterobacteriaceae [33],32 µg/mL
same,MIC,Enterobacteriaceae [34],32 µg/mL
same,MIC,Enterobacteriaceae [35],16 µg/mL
same,MIC,Enterobacteriaceae [36],16 µg/mL
same,Activity,Staphylococcus aureus [37],Active
same,Activity,Escherichia coli [38],Active
same,Activity,Staphylococcus aureus [39],Active
same,Activity,Escherichia coli [40],Active
same,Activity,Escherichia coli [41],Active
